Results reported in ChEMBL document CHEMBL5149984, “Discovery of HN37 as a Potent and Chemically Stable Antiepileptic Drug Candidate” (J Med Chem, 2021).
pIC50: −log10 of the molar value.

Experiments:
[1] = target: T1, Potassium voltage-gated channel subfamily KQT member 1 (Homo sapiens, UniProt P51787); assay: Agonist activity at human KCNQ1 channel expressed in CHO cells assessed as shift of half voltage of maximal activation at 10 uM by patch clamp method; format: cell-based
T1 sequence (P51787 whole entry): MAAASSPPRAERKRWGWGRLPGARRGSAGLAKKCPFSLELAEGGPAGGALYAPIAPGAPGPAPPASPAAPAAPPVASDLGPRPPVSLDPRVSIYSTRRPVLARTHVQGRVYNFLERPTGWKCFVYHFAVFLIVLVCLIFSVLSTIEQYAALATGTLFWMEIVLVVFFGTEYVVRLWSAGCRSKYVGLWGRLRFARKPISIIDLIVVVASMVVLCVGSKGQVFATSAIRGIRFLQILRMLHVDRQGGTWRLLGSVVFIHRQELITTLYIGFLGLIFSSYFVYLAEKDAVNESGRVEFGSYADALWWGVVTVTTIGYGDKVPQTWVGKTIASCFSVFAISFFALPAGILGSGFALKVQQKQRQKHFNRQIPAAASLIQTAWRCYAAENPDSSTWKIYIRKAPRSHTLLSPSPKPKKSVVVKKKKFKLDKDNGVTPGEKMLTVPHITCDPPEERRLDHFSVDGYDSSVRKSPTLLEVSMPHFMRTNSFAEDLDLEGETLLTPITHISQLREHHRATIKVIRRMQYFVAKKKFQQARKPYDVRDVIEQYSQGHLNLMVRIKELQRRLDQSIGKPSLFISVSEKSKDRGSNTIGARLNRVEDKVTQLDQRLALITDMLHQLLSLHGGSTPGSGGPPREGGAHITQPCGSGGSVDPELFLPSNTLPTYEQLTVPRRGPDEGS
Summary of the method: (§1)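 Whole-cell patch clamp at room temperature on CHO cells (DMEM/F12, 10% FBS) transiently co-transfected with EGFP and hKCNQ1, rKCNQ2, rKCNQ3 A278T, hKCNQ4 or hKCNQ5; KCNQ2/3 at 1:1 cDNA ratio. Pipette solution 145 mM KCl, 5 mM MgATP, pH 7.3; bath 140 mM NaCl, 5 mM KCl, pH 7.4, under perfusion. V1/2 from Boltzmann fits; I/I0 is current amplitude with versus without compound; n = 4−6.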

CHO = assay: Agonist activity at rat KCNQ3 A278T mutant expressed in CHO cells assessed as shift of half voltage of maximal activation at 10 uM by patch clamp method; format: cell-based; conditions: filed as agonist; summary of the method: as §1
Mus musculus [2] = assay: Anticonvulsant activity in MES induced Kunming mouse model of seizure at 30 mg/kg, po after 1 hr; format: functional
Summary of the method: (§2)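 MES test in male KM mice. Compounds freshly suspended in 0.5% CMC-Na and given by gavage at 20 mL/kg; 160 V stimulus through ear clips. Protection scored as absence of hindlimb tonic extension; time course at 0.25, 0.5, 1 and 2 h, otherwise tested at 1 h. ED50 from dose−response by nonlinear regression; Fisher's exact test versus vehicle.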

[3] = Neurotoxicity in Kunming mouse assessed as motor impairment rate at 250 mg/kg, po after 1 hr by rotarod test; format: toxicity, organism-based; conditions: in vivo
Summary of the method: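 Male KM mice dosed intragastrically with compound freshly suspended in 0.5% CMC-Na. Rotarod performance scored 1 h after dosing as the fraction of animals showing motor impairment. Fisher's exact test versus vehicle; TD50 from nonlinear dose−response fit.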

[4] = Tmax in Sprague-Dawley rat at 20 mg/kg, po measured upto 24 hrs by LC-MS/MS method; format: ADME, organism-based; conditions: in vivo
Summary of the method: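 Male SD rats (180–220 g) dosed orally at 2, 6 and 20 mg/kg, handled like the mice: fasting, 5% DMSO/5% Tween 80/saline vehicle, acetonitrile extraction, LC-MS/MS of plasma. In a separate set at 6 mg/kg p.o., blood and brain were sampled together.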

[5] = Cmax in Sprague-Dawley rat brain at 6 mg/kg, po measured upto 24 hrs by LC-MS/MS method; format: ADME, organism-based; design: time < 24 hrs, dose 6 mg/kg, route po
Summary of the method: (§3)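 Male SD rats (180−220 g) given single oral doses of 2, 6 and 20 mg/kg; handled as in the mouse PK study (fasted 12 h before and 2 h after dosing, 5% DMSO/5% Tween 80/90% saline formulation). In a separate 6 mg/kg p.o. set, blood and brain were sampled together. Plasma and brain levels by LC−MS/MS.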

[6] = Cmax in Sprague-Dawley rat blood at 6 mg/kg, po measured upto 24 hrs by LC-MS/MS method; format: ADME, organism-based; design: time < 24 hrs, dose 6 mg/kg, route po; summary of the method: as §3
[7] = Metabolic stability in dog liver microsomes assessed as half life; format: ADME, Canis lupus familiaris, Microsome
[8] = Metabolic stability in human liver microsomes assessed as intrinsic clearance; format: ADME, Microsome; conditions: read-out: CLH
CYP2C19 = CYP2C19 (Homo sapiens, UniProt P33261); assay: Inhibition of human liver microsome CYP2C19 at 0.10 to 50 uM preincubated with NADPH for 0.5 hrs followed by substrate addition by LC-MS/MS method relative to control; format: ADME; conditions: liver microsomes, dose 0.1-50 µM
Cytochrome P450 2D6 = Cytochrome P450 2D6 (Homo sapiens, UniProt P10635); assay: Time dependent inhibition of human liver microsome CYP2D6 preincubated for 0.5 hrs in presence or absence of NADPH followed by substrate addition by LC-MS/MS method; format: ADME, microsomes
Summary of the method: (§4)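 Human liver microsomes preincubated 0.5 h with 0.10–50 μM test compound, with or without NADPH, then CYP-specific probe substrate added and incubation continued. Metabolite measured by LC-MS/MS; % activity remaining relative to no-compound control; IC50 fitted by Probit model. For CYP3A4, midazolam 1′-hydroxylation and testosterone 6β-hydroxylation were read separately.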

Cytochrome P450 2B6 = Cytochrome P450 2B6 (Homo sapiens, UniProt P20813); assay: Time dependent inhibition of human liver microsome CYP2B6 preincubated for 0.5 hrs in presence of NADPH followed by substrate addition by LC-MS/MS method; format: ADME, microsomes; summary of the method: as §4
Cytochrome P450 2C8 = Cytochrome P450 2C8 (Homo sapiens, UniProt P10632); assay: Time dependent inhibition of human liver microsome CYP2C8 preincubated for 0.5 hrs in presence of NADPH followed by substrate addition by LC-MS/MS method; format: ADME, microsomes; summary of the method: as §4
[9] = target: Potassium voltage-gated channel subfamily KQT member 2/member 3 (Rattus norvegicus) (UniProt O88943+O88944); assay: Agonist activity at rat KCNQ2/3 channel expressed in CHO cells assessed as amplitude change of outward current at 0.1 uM by patch clamp method; format: cell-based; conditions: filed as agonist; summary of the method: as §1
Mus musculus [10] = assay: Anticonvulsant activity in MES induced Kunming mouse model of seizure at 2.5 mg/kg, po after 0.25 to 2 hr; format: functional; conditions: time 0.25-2 hrs; summary of the method: as §2
[11] = Drug concentration in Kunming mouse brain at 5 mg/kg; format: ADME, organism-based; conditions: in vivo, read-out: Ct
Summary of the method: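 Male KM mice (18−24 g) fasted 12 h before and 2 h after dosing, given 5 mg/kg orally in 5% DMSO/5% Tween 80/90% normal saline (n = 3 per time point). Aortic blood taken at 0.25–24 h and whole brain collected. Acetonitrile extraction with internal standard, then LC−MS/MS. Bioavailability calculated against the 2 mg/kg i.v. arm.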

CYP2C19, sequence (P33261 whole entry): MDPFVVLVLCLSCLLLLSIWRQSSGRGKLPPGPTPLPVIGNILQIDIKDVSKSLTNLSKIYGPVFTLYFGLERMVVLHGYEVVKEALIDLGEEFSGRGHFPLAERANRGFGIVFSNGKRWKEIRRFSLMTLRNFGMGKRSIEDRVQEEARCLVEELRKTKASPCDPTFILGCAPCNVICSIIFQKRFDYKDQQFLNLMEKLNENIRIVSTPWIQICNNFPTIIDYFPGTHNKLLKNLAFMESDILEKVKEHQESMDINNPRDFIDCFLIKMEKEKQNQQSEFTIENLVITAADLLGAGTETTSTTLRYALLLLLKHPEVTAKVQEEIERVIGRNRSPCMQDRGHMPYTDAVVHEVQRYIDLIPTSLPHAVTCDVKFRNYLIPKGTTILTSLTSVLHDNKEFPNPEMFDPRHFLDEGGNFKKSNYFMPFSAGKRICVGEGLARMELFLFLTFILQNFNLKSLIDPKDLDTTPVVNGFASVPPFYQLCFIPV
Cytochrome P450 2C8, sequence (P10632 whole entry): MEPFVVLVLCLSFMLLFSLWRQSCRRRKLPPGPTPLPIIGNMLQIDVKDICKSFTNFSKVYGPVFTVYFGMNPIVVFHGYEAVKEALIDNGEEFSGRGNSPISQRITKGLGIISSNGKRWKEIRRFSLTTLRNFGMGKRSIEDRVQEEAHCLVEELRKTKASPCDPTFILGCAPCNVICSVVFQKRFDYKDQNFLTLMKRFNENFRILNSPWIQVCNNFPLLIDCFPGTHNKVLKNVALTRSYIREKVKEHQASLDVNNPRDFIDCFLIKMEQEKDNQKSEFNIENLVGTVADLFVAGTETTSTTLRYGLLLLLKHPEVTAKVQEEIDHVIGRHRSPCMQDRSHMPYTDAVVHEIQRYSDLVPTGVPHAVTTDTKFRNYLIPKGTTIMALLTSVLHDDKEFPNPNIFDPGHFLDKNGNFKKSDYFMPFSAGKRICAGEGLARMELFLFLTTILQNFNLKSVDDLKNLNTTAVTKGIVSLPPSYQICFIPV
Cytochrome P450 2B6, sequence (P20813 whole entry): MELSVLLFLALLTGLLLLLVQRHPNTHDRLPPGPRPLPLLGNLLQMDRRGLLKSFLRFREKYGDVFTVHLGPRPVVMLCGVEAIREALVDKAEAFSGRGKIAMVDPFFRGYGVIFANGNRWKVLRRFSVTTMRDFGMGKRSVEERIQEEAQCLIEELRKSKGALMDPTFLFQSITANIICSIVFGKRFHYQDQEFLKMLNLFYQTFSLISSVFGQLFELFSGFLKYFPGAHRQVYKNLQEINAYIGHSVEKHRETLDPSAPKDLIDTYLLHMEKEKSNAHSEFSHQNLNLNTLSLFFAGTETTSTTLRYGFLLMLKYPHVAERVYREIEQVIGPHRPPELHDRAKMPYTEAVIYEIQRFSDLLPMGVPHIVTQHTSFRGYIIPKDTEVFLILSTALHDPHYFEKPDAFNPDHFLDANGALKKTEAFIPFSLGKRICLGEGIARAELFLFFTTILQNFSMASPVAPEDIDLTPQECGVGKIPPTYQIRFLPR
Cytochrome P450 2D6, sequence (P10635 whole entry): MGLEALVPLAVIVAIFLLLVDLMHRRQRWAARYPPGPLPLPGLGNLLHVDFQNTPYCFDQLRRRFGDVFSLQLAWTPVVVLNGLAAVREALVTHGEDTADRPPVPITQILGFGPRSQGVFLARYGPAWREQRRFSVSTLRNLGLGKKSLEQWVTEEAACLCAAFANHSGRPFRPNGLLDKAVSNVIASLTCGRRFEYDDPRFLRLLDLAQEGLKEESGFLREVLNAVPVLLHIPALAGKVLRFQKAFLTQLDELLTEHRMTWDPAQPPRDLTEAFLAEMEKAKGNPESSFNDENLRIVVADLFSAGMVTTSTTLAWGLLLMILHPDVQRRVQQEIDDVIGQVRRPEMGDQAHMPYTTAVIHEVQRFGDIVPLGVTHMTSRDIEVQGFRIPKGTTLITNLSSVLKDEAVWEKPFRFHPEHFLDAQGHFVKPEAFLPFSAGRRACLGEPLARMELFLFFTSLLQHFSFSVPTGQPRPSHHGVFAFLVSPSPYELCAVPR

| SMILES | Activity [1] | Activity (CHO) | Activity (Mus musculus [2]) | Activity [3] | Tmax [4] | Cmax [5] | Cmax [6] | half-life [7] | CLint scaled [8] | inhibition at 0.5 h, up to 50 µM (CYP2C19) | pIC50 (Cytochrome P450 2D6) | pIC50 (Cytochrome P450 2B6) | pIC50 (Cytochrome P450 2C8) | Activity [9] | Activity (Mus musculus [10]) | concentration [11] |
| --- | --- | --- | --- | --- | --- | --- | --- | --- | --- | --- | --- | --- | --- | --- | --- | --- |
| CCOC(=O)Nc1ccc(NCc2ccc(F)cc2)cc1N [EZOGABINE] | -8.03 mV | -46.8 mV | 60% | 62.5% |  |  |  |  |  |  |  |  |  |  |  |  |
| C#CCN(Cc1ccc(F)cc1)c1cc(C)c(NC(=O)OC)c(C)c1 |  |  |  |  | 3.67 h | 578 ng/mL | 162 ng/mL | 0.592 h | 62.7 mL/min/kg | < 25% | < 4.30 | 5.24 | 4.45 | 2.77 | 40% | 120 nM |
